Series [1] relates to Rattus norvegicus. The experiment in a line: Antidiabetic activity in ZDF rat assessed as blood glucose level at 10 mg/kg, po QD for 40 days (reference value: 771+/-60 mg/dL). The class given is functional.
For series [2], the system named is Rattus norvegicus. The series can be described thus: Antidiabetic activity in ZDF rat assessed as blood glucose level at 30 mg/kg, po QD for 40 days (reference value: 771+/-60 mg/dL). The series is classed as functional.
Series [3] has as its system Rattus norvegicus. The experiment in a line: Antidiabetic activity in ZDF rat assessed as triglyceride level at 3 mg/kg, po QD for 40 days (reference value: 618+/-52 mg/dL). The class given is functional.
Series [4] deals with Rattus norvegicus. The series can be described thus: Antidiabetic activity in ZDF rat assessed as triglyceride level at 1 mg/kg, po QD for 40 days (reference value: 618+/-52 mg/dL). The series is classed as functional.
The test system of series [5] is Rattus norvegicus. The experiment in a line: Antidiabetic activity in ZDF rat assessed as body weight gain at 3 mg/kg, po QD for 40 days (reference value: 133+/-9 g). The class given is functional. The method in brief: (§1)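 Male ZDF rats, starting at about 6 weeks old, were dosed orally once daily for 40 days in 1.5% CMC/0.2% Tween 20 suspension, n = 8/group. Body weight was followed over the study. Gain was calculated per animal from day 0 to day 40 and compared with vehicle and pioglitazone (3 mg/kg) groups. Data are mean ± SEM.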

Series [6] has as its system Rattus norvegicus. The experiment in a line: Antidiabetic activity in ZDF rat assessed as body weight gain at 1 mg/kg, po QD for 40 days (reference value: 133+/-9 g). The series is classed as functional. Summed up: as §1
In series [7] the test system is Rattus norvegicus. The series can be described thus: Antidiabetic activity in ZDF rat assessed as adiponectin level at 3 mg/kg, po QD for 40 days (reference value: 11.9+/-1.5 ug/ml). The class given is functional.
The test system of series [8] is Rattus norvegicus. The series can be described thus: Antidiabetic activity in ZDF rat assessed as adiponectin level at 30 mg/kg, po QD for 40 days (reference value: 11.9+/-1.5 ug/ml). The series is classed as functional.
The subject of series [9] is Rattus norvegicus. The series can be described thus: Antidiabetic activity in ZDF rat assessed as adiponectin level at 100 mg/kg, po QD for 40 days (reference value: 11.9+/-1.5 ug/ml). The class given is functional.
The subject of series [10] is Rattus norvegicus. The experiment in a line: Antidiabetic activity in ZDF rat assessed as body weight gain at 100 mg/kg, po QD for 40 days relative to pioglitazone. The series is classed as functional. The method in brief: as §1
For series [11], the target named is T1, Peroxisome proliferator-activated receptor gamma (Homo sapiens, UniProt P37231).
T1 sequence (P37231 whole entry): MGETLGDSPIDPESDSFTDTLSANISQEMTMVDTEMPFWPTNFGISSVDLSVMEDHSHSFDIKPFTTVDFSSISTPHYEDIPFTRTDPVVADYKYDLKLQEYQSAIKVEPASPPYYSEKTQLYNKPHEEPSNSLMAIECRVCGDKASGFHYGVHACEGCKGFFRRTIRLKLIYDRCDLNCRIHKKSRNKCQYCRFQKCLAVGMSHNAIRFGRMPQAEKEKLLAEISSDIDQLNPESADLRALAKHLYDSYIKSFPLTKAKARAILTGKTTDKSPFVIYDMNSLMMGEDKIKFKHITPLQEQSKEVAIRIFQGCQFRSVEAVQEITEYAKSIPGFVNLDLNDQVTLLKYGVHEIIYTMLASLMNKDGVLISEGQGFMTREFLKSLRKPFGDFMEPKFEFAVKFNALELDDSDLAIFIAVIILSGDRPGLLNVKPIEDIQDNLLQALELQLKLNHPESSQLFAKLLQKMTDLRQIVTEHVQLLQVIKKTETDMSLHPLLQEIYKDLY
The series can be described thus: Partial agonist activity at human PPARgamma-LBD/Gal4 DNA binding domain by transactivation assay.

The target of series [12] is T2, Peroxisome proliferator-activated receptor alpha (Homo sapiens) (UniProt Q07869).
T2 sequence (whole entry): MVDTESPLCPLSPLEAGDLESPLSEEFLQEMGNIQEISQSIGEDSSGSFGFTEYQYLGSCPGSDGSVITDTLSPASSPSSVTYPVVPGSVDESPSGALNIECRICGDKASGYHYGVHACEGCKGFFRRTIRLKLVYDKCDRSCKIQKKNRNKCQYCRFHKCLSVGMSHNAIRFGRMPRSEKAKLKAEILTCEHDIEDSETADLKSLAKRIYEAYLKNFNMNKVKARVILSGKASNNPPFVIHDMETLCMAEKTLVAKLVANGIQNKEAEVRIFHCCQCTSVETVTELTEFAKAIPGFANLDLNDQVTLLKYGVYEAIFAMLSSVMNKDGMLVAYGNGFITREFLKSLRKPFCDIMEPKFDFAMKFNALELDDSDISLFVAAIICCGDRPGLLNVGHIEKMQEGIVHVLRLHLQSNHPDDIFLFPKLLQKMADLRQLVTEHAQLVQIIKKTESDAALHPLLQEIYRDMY
The experiment in a line: Transactivation of human PPARalpha.

Series [13] concerns the target T3, Peroxisome proliferator-activated receptor delta (Homo sapiens) (UniProt Q03181).
T3 sequence (whole entry): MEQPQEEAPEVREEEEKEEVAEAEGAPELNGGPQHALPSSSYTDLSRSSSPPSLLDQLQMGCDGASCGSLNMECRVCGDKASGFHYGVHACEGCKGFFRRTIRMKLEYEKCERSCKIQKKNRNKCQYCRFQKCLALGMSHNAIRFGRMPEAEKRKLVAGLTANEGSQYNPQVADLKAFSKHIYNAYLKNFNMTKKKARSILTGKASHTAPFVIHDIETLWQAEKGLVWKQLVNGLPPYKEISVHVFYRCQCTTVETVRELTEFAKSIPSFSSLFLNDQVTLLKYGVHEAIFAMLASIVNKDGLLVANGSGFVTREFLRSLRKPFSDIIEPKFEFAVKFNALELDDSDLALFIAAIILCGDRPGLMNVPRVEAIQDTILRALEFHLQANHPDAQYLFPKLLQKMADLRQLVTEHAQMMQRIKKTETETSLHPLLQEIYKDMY
The experiment in a line: Transactivation of human PPARbeta.

Series [14] is described as follows: AUC in rat at 5 mg/kg, po. The following applies: plasma. The arrangement: dose 5 mg/kg, route oral. The series is classed as ADME, organism-based.
Series [15] is described as follows: Oral bioavailability in rat at 5 mg/kg. The series is classed as ADME, organism-based. Particulars: in vivo.
For series [16], the system named is Rattus norvegicus. The experiment in a line: Antihypertensive activity in po dosed SHR rat assessed as decrease in arterial blood pressure administered as single dose. The series is classed as functional, organism-based. Particulars: Artery. The method in brief:
(§2)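 SHR carried aortic radiotelemetry transmitters implanted under Telazol anesthesia and recovered for at least 1 week. Rats were randomized by 2 h baseline mean BP. Each received vehicle by oral gavage on Day 0 and a single drug dose (0.3–10 mg/kg) on Day 1, with BP followed 20 h each day. The change was taken as Day 1 minus Day 0, n = 8/group.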

Series [17] is described as follows: Cmax in SHR rat at 1 mg/kg, po. The series is classed as ADME, organism-based. The arrangement: dose 1 mg/kg, route oral. The following applies: in vivo. Summed up:
(§3)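 SHR received a single oral dose of 1, 3 or 10 mg/kg. Systemic exposure was determined as plasma Cmax and AUC.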

Series [18] can be described thus: AUC in SHR rat at 3 mg/kg, po. The class given is ADME, organism-based. The arrangement: dose 3 mg/kg, route oral. The following applies: plasma. The method in brief: as §3
Series [19] has as its system Rattus norvegicus. The series can be described thus: Antihypertensive activity in SHR rat assessed as decrease in arterial blood pressure at 0.3 to 10 mg/kg, po administered as single dose measured after 20 hrs. The following applies: Artery. The series is classed as functional, organism-based. Summed up: as §2
The nature of series [20]: Cmax in ZDF rat at 10 mg/kg, po. The class given is ADME, organism-based. The arrangement: dose 10 mg/kg, route oral. Particulars: in vivo. The method in brief:
(§4)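 Male ZDF rats; satellite animals outside the efficacy groups were given oral doses of 3, 10 or 100 mg/kg. Plasma Cmax and AUC were calculated from these animals.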

A short description of series [21]: AUC in ZDF rat at 3 mg/kg, po. The series is classed as ADME, organism-based. Particulars: plasma. The arrangement: dose 3 mg/kg, route oral. The method in brief: as §4
Series [22] can be described thus: AUC in ZDF rat at 100 mg/kg, po. The class given is ADME, organism-based. Also noted: dose 100 mg/kg, route oral. Particulars: plasma. Summed up: as §4

Structures are written as SMILES. Calls of active or inactive are those of the source. No cut-off for these calls is given here.

As usually defined, the EC50 is the concentration that produces a half-maximal response. Lower therefore signals a more potent agent. One may read the AUC as concentration integrated over time. Higher therefore signals high exposure. The term bioavailability denotes dose-corrected exposure relative to a reference, in per cent. Higher therefore signals good availability. As usually defined, the Cmax is the peak of the concentration-time curve. Consider `CCc1nc2c(C)cc(CC(C)C)nc2n1[C@H]1CCc2cc(-c3ccccc3-c3nnn[nH]3)ccc21`, for which the Activity with Rattus norvegicus [1] is 159 mg/dL; in the series on Rattus norvegicus [2] it was 140 mg/dL; in the series on Rattus norvegicus [3], 734 mg/dL; with Rattus norvegicus [4] it was 725 mg/dL; in the series on Rattus norvegicus [5], 159 g; with Rattus norvegicus [6], 150 g. Moreover, the Activity in the series on Rattus norvegicus [7] was determined as 11.4 µg/mL; with Rattus norvegicus [8], 24.3 µg/mL; in the series on Rattus norvegicus [9] it was 27.5 µg/mL; in the series with Rattus norvegicus [10], 51%. The midpoint of the response in series [11], the EC50, lay at 212 nM. Also, the outcome in series [12] and in series [13] was inactive. Moreover, the AUC was determined as 4950 ng·h/mL in series [14], 1280 ng·h/mL in series [18], 4400 ng·h/mL in series [21] and 2600 µg·h/mL in series [22]. The same molecule returned a bioavailability in series [15] of 80%. For the same molecule, the result in the series on Rattus norvegicus [16] and with Rattus norvegicus [19] was Active. Moreover, the Cmax was determined as 74 ng/mL in [17] and 2730 ng/mL in series [20].

For the origin of these results see ChEMBL document CHEMBL1800018, “Discovery of a series of imidazo[4,5-b]pyridines with dual activity at angiotensin II type 1 receptor and peroxisome proliferator-activated receptor-γ” (J Med Chem, 2011).
